Laboratory results: ChEMBL document CHEMBL1130189, “Anionic- and lipophilic-mediated surface binding inhibitors of human leukocyte elastase” (J Med Chem, 1997)

T1: Neutrophil elastase (Homo sapiens, UniProt P08246)
T1 sequence (P08246 whole entry): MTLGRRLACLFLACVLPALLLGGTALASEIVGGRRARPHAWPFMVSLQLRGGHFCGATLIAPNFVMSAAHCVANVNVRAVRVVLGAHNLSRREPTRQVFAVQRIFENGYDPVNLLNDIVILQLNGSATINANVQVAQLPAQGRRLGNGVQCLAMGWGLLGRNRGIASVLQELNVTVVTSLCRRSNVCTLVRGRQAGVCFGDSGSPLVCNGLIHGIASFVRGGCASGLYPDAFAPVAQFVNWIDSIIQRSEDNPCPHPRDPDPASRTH

T2: Cathepsin G (Homo sapiens, UniProt P08311)
T2 sequence (P08311 whole entry): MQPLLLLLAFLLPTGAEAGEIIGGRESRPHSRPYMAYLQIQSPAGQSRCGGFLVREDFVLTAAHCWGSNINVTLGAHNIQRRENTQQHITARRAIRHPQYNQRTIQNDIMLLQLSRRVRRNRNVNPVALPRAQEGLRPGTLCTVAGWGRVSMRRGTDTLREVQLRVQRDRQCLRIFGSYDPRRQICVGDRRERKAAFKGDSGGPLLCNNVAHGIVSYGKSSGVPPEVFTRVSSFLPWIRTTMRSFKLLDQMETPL

T3: Neutrophil elastase (Homo sapiens) (UniProt P08246)
T3 sequence (whole entry): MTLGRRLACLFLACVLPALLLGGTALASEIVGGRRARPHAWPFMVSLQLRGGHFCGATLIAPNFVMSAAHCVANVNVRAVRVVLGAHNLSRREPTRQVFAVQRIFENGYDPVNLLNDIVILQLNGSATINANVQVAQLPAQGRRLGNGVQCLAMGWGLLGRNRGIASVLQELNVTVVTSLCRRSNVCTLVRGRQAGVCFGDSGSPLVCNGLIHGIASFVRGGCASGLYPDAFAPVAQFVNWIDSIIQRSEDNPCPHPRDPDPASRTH

B1: Neutrophil elastase (Homo sapiens), P08246 (protein)
chain: MTLGRRLACLFLACVLPALLLGGTALASEIVGGRRARPHAWPFMVSLQLRGGHFCGATLIAPNFVMSAAHCVANVNVRAVRVVLGAHNLSRREPTRQVFAVQRIFENGYDPVNLLNDIVILQLNGSATINANVQVAQLPAQGRRLGNGVQCLAMGWGLLGRNRGIASVLQELNVTVVTSLCRRSNVCTLVRGRQAGVCFGDSGSPLVCNGLIHGIASFVRGGCASGLYPDAFAPVAQFVNWIDSIIQRSEDNPCPHPRDPDPASRTH

Columns and labels:
[1] = target: T1, Neutrophil elastase; test: Inhibitory activity against human leukocyte elastase
[2] = target: T2, Cathepsin G; test: Inhibition of cathepsin G at pH 7.5 in HEPES buffer containing 200 mM NaCl with substrate Suc-Ala-Ala-Pro-Phe-pNA.
How it was run: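 Wells pre-equilibrated at 37 °C >10 min before enzyme start. A405 followed 15 min. Eight concentrations over a 200-fold span. Ki from competitive fit of vi/vc versus [I].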

[3] = target: Prothrombin (Homo sapiens, UniProt P00734); test: Inhibition of thrombin at pH 7.5 in HEPES buffer containing 200 mM NaCl with substrate Bz-Phe-Val-Arg-pNA.
How it was run: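 Reaction started with enzyme after >10 min equilibration. A405 rise recorded 15 min. Eight compound levels over a 200-fold range. Ki from competitive-model fit of vi/vc.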

[4] = target: T1, Neutrophil elastase; test: Binding Affinity to inhibit HLE
How it was run: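 Purified human leukocyte elastase (3 nM final) with 10 µM […] (below Km 200 µM) in 50 mM HEPES, 200 mM NaCl, pH 7.5, 0.3% DMSO. Inhibitor and substrate pre-equilibrated at 37 °C for >10 min, then enzyme added. A405 read for 15 min. Eight inhibitor levels spanning a 200-fold range. Ki from fit of vi/vc to the competitive-inhibition equation.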

[5] = target: T3, Neutrophil elastase (Homo sapiens); conditions: 0.5 uM
[6] = target: T3, Neutrophil elastase (Homo sapiens); conditions: 0.2 uM
[7] = target: T3, Neutrophil elastase (Homo sapiens); conditions: 1 uM
[8] = substrate: O=C(O)COc1cc(Cc2cc(OCc3ccccc3)c(Cc3cc(OCc4ccccc4)c(Cc4cc(OCc5ccccc5)c(Cc5cc(OCc6ccccc6)c(Cc6cc(O)ccc6OCC(=O)O)cc5OCC(=O)O)cc4OCC(=O)O)cc3OCC(=O)O)cc2OCC(=O)O)c(OCc2ccccc2)cc1CO; conditions: 0.5 uM
[9] = substrate: O=C(O)COc1cc(Cc2cc(OCc3ccccc3)c(Cc3cc(OCc4ccccc4)c(Cc4cc(OCc5ccccc5)c(Cc5cc(OCc6ccccc6)c(Cc6cc(O)ccc6OCC(=O)O)cc5OCC(=O)O)cc4OCC(=O)O)cc3OCC(=O)O)cc2OCC(=O)O)c(OCc2ccccc2)cc1CO; conditions: 0.2 uM
[10] = substrate: O=C(O)COc1cc(Cc2cc(OCc3ccccc3)c(Cc3cc(OCc4ccccc4)c(Cc4cc(OCc5ccccc5)c(Cc5cc(OCc6ccccc6)c(Cc6cc(O)ccc6OCC(=O)O)cc5OCC(=O)O)cc4OCC(=O)O)cc3OCC(=O)O)cc2OCC(=O)O)c(OCc2ccccc2)cc1CO; conditions: 1 uM

| Molecule | Ki [1] | Ki [2] | Ki [3] | other results |
| --- | --- | --- | --- | --- |
| COc1ccc(OCC(=O)O)c(Cc2cc(OCCCc3ccccc3)c(Cc3cc(OCC(=O)O)c(Cc4cc(OCCCc5ccccc5)c(Cc5cc(OCC(=O)O)c(Cc6cc(OCCCc7ccccc7)c(C)cc6OC)cc5OC)cc4OC)cc3OC)cc2OC)c1 | 100 nM | > 15000 nM | 1700 nM |  |
| COc1ccc(OCC(=O)O)c(Cc2cc(O)c(Cc3cc(OCC(=O)O)c(Cc4cc(O)c(Cc5cc(OCC(=O)O)c(Cc6cc(O)c(C)cc6OC)cc5OC)cc4OC)cc3OC)cc2OC)c1 | 1300 nM | > 15000 nM | > 15000 nM |  |
| COc1ccc(OCC(=O)O)c(Cc2cc(OCC3CCCCC3)c(Cc3cc(OCC(=O)O)c(Cc4cc(OCC5CCCCC5)c(Cc5cc(OCC(=O)O)c(Cc6cc(OCC7CCCCC7)c(C)cc6OC)cc5OC)cc4OC)cc3OC)cc2OC)c1 | 20 nM | > 15000 nM | > 15000 nM |  |
| O=C(O)COc1cc(Cc2cc(OCc3ccccc3)c(Cc3cc(OCc4ccccc4)c(Cc4cc(OCc5ccccc5)c(Cc5cc(OCc6ccccc6)c(Cc6cc(O)ccc6OCC(=O)O)cc5OCC(=O)O)cc4OCC(=O)O)cc3OCC(=O)O)cc2OCC(=O)O)c(OCc2ccccc2)cc1CO | 120 nM | > 15000 nM | > 15000 nM | Ki [4]: 190 nM; Vm [5]: 0.2 µM; Vm [6]: 0.2 µM; Vm [7]: 0.2 µM |
| COc1ccc(OCC(=O)O)c(Cc2cc(OCCCCCc3ccccc3)c(Cc3cc(OCC(=O)O)c(Cc4cc(OCCCCCc5ccccc5)c(Cc5cc(OCC(=O)O)c(Cc6cc(OCCCCCc7ccccc7)c(C)cc6OC)cc5OC)cc4OC)cc3OC)cc2OC)c1 | 17 nM | > 15000 nM | 1400 nM |  |
| CC(C)(C)c1cc2c(OCC(=O)O)c(c1)Cc1cc(C(C)(C)C)cc(c1OCC(=O)O)Cc1cc(C(C)(C)C)cc(c1OCC(=O)O)Cc1cc(C(C)(C)C)cc(c1OCC(=O)O)Cc1cc(C(C)(C)C)cc(c1OCC(=O)O)Cc1cc(C(C)(C)C)cc(c1OCC(=O)O)Cc1cc(C(C)(C)C)cc(c1OCC(=O)O)Cc1cc(C(C)(C)C)cc(c1OCC(=O)O)C2 | 1300 nM |  |  |  |
| COc1cc(CO)c(OCc2ccccc2)cc1Cc1cc(OC)c(Cc2cc(OC)c(Cc3cc(OC)c(Cc4cc(OC)c(Cc5cc(O)ccc5OCC(=O)O)cc4OCc4ccccc4)cc3OCC(=O)O)cc2OCc2ccccc2)cc1OCC(=O)O | 200 nM | 1500 nM | > 15000 nM |  |
| O=C(O)COc1cc(Cc2cc(OCc3ccccc3)c(Cc3cc(OCc4ccccc4)c(Cc4cc(OCc5ccccc5)c(Cc5cc(O)ccc5OCC(=O)O)cc4OCC(=O)O)cc3OCC(=O)O)cc2OCC(=O)O)c(OCc2ccccc2)cc1CO | 130 nM | > 15000 nM | 750 nM |  |
| COCCOCOc1cc(Cc2cc(OC)c(Cc3cc(OC)c(Cc4cc(OC)c(Cc5cc(OC)c(Cc6cc(OC)ccc6OCC(=O)O)cc5OCOCCOC)cc4OCC(=O)O)cc3OCOCCOC)cc2OCC(=O)O)c(OC)cc1C | 1000 nM | > 15000 nM | 240 nM |  |
| O=C(O)COc1cc(Cc2cc(OCc3ccccc3)c(Cc3cc(OCc4ccccc4)c(Cc4cc(O)ccc4OCC(=O)O)cc3OCC(=O)O)cc2OCC(=O)O)c(OCc2ccccc2)cc1CO | 8300 nM | > 15000 nM | > 15000 nM |  |
| B1 |  |  |  | Km [8]: 1.1 µM; Km [9]: 0.77 µM; Km [10]: 2.3 µM |
